The full list was thinned out, with hits kept by preference.
697 NFkB inh – inhibitors of the PMA/ionomycin-induced NF-kB reporter in 697 B cells; 330,000 tested, 0.33% active; inhibition, % at 4 µM; 697 B-cell NF-kB luciferase reporter, 16 h; in the data active means inhibition above about 35%
Jurkat NFkB inh – lowers PMA/ionomycin-induced NF-kB signal in Jurkat cells | inhibition, % at 4 µM | 330,000 tested, 0.53% active | PMA/ionomycin-induced NF-kB luciferase reporter, luminescence | AID 435003; in the data active means inhibition above about 50%
CHOP UPR activ – activators of apoptotic arm of unfolded protein response (CHOP); 330,000 tested, 0.34% active; AID 449763; CHO-CHOP luciferase reporter, UPR activation, luminescence; percent of tunicamycin response over DMSO baseline; activation, % at 10 µM;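 active means at 10 µM dose, activation of 40% or more, normalized to positive control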
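Assay system: CHO cells with stable CHOP pathway luciferase reporter; Buffer or medium: F12 plus 10% serum; Times: 16-18 h cell attachment, then 6 h compound exposure, 37 °C; Signal: luciferase luminescence; Read-out basis: percent activation relative to tunicamycin control; Control set: tunicamycin high control, DMSO low control.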
XBP1 UPR activ – activators of adaptive arm of unfolded protein response (XBP1); 330,000 tested, 0.33% active; CHO-XBP1 luciferase reporter, IRE1-XBP1 UPR activation, luminescence; percent of tunicamycin response, DMSO as zero; activation, % at 20 µM; AID 463104;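 active means versus positive control, 20 µM dose yields 30% or more activation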
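Assay system: IRE1-XBP1 luciferase reporter CHO line. Input: 1000 cells/well. Buffer or medium: F12 with 10% serum. Doses: 20 µM, 1% DMSO. Times: overnight seeding at 37 °C, 6 h compound treatment at 37 °C. Technique: Steady-Glo luciferase glow luminescence, 10 min after reagent addition.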
CHOP inh – blocks CHOP induction under ER stress. CHO-K1 CHOP-promoter luciferase, tunicamycin-induced, 15-18 h. inhibition, % at 10 µM. 220,000 tested, 3.8% active;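 active means compounds that reduced the stress-induced luciferase reporter signal by more than about 70% of percent inhibition, limit read from the data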
CHOP inh conf – confirmation of CHOP induction inhibitors. shares compounds with CHOP inh. CHO-CHOP promoter luciferase reporter, tunicamycin-induced, luminescence. inhibition, % at 10 µM. 2,100 tested, 45% active;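 active means mean of three repeat readings of reporter signal inhibition above a set limit, cut at about 70% in these data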
Numbers stand for hits; 0 = inactive; - = no result given.

SMILES | 697 NFkB inh | Jurkat NFkB inh | CHOP UPR activ | XBP1 UPR activ | CHOP inh | CHOP inh conf
Cc1ccc(C(=O)N/C(=C\c2ccc(Br)cc2)c2nc(=S)[nH][nH]2)cc1 | 0 | 0 | 0 | 0 | 108 | 122
COc1ccc(NC(=O)NCCN2CCN(c3cc(OC)ccc3OC)CC2)cc1 | 0 | 0 | 0 | 0 | - | -
Cc1ccc2c(c1)c(=O)c1c3n2CCN(C(=O)CCl)C3CC1 (configuration not stated) | 0 | 0 | 0 | 0 | - | 0
O=C1c2ccc3c4c(ccc(c24)C(=O)N1c1cccc(O)c1)C(=O)N(c1cccc(O)c1)C3=O | 0 | 0 | 0 | 0 | 101 | 86
Cc1nc(SCC(=O)Nc2ccc(C)c(F)c2)c2oc3ccccc3c2n1 | 0 | 0 | 0 | 0 | 102 | 110
NC(=O)CC(NC(=O)Cc1cccc2ccccc12)c1ccc(NCc2ccccc2)c([N+](=O)[O-])c1 (configuration not stated) | 0 | 0 | 0 | 0 | 101 | 91
CCc1ccc(NC(=O)c2nc(S(=O)(=O)Cc3ccccc3)ncc2Cl)cc1 | 0 | 0 | 0 | 0 | - | -
CC(C)[C@H](NC(=O)[C@@H]1CSC2c3ccccc3C(=O)N21)C(=O)NC1CCCCC1 (some centres not stated) | 0 | 0 | 0 | 0 | - | -
Cc1ccccc1NC(=O)Cn1cnc2c(oc3nc4c(cc32)COC(C)(C)C4)c1=O | 0 | 0 | 0 | 0 | 0 | -
CCc1ccccc1N(CC(=O)NC(C)C)C(=O)CCC(=O)Nc1nccs1 | 0 | 0 | 0 | 0 | - | -
c1ccc(C2=NNC(c3ccccn3)=NN2)nc1 | 0 | 0 | 0 | 0 | - | -
Nc1nc(N)nc(-c2ccccc2O)n1 | 0 | 0 | 0 | 0 | 0 | -
O=C(COC(=O)/C=C/c1cccc(Br)c1)NCCC1=CCCCC1 | 0 | 0 | 0 | 0 | 96.2 | 0
CCCCS(=O)CC(COc1ccc(Cl)cc1)OC(=O)c1ccccc1 (configuration not stated) | 0 | 0 | 0 | 0 | 104 | 0
CCOC(=O)c1cc(-c2cccs2)nc2c1c(C)nn2-c1ccccn1 | 0 | 0 | 0 | 0 | 99.0 | 100.0
Nc1nc(Br)c2c(F)cccc2c1-c1ccccc1 | 0 | 0 | 0 | 0 | 0 | -
O=C(Nc1ccc(Cl)cc1)Nc1nnc(Cc2ccc([N+](=O)[O-])cc2)s1 | 0 | 0 | 0 | 0 | 0 | -
FC(F)(F)c1cc(-c2ccco2)nc(-n2cnc3ccccc32)n1 | 0 | 0 | 0 | 0 | 0 | -
O=C(Nc1cc(Cl)cc(Cl)c1)c1cccc(OC(F)F)c1 | 0 | 0 | 0 | 0 | 97 | 0
O=C(C1=C(c2ccccc2)C(=O)c2ccccc2C1=O)c1ccccc1 | - | - | - | - | 104 | 112
COc1cc(NC(=O)Cn2c(C)cc3ccccc3c2=O)cc(OC)c1OC | 0 | 0 | 0 | 0 | 97 | 0
CCCC(=O)Nc1cccc(-c2nc3cc(C)c(C)cc3o2)c1 | 0 | 0 | 0 | 0 | 105 | 0
COc1ccc(-c2ccc(-c3cc(=O)oc4c(C(C)C)ccc(C)c34)cc2)cc1 | 0 | - | 0 | 0 | - | -
Cc1ccccc1N(C(=O)Cc1c[nH]c2ccccc12)C(C(=O)NC1CCCCC1)c1ccco1 (configuration not stated) | 0 | 0 | 0 | 0 | 103 | 0
CN1C(=O)NC(c2ccccc2)C2=C1CN(c1ccc3ccccc3c1)C2=O (configuration not stated) | 0 | 0 | 0 | 0 | 96 | 0
SMILES | 697 NFkB inh | Jurkat NFkB inh | CHOP UPR activ | XBP1 UPR activ | CHOP inh | CHOP inh conf
N=C1/C(=C/c2cccn2Cc2ccc(F)cc2)C(=O)N=C2SC=CN12 | 0 | 0 | 0 | 0 | 0 | -
CCOC(=O)Cn1c2c(c(=N)c3ccccc31)CCC2 | 0 | 0 | 0 | 0 | 0 | -
COc1cc(/C=N/N(C)c2ccccc2)cc(Cl)c1O | 0 | 0 | 0 | 0 | 97.3 | 0
Cc1ccc2oc(-c3cccc(NC(=O)Cc4cccs4)c3)nc2c1 | 0 | 0 | 0 | 0 | 98 | 0
O=C1CN(S(=O)(=O)c2cccc(Cl)c2Cl)CCN1 | 0 | 0 | 0 | 0 | - | -
CCNc1nc(Oc2ccc(OC)cc2)cc(C(F)(F)F)n1 | 0 | 0 | 0 | 0 | 0 | -
CCCC1/C(=N/O)CC(c2ccccc2)NC1c1ccccc1 (configuration not stated) | 0 | 0 | 0 | 0 | 106 | 0
NC(=O)C1CCN(C(=O)C(=O)c2cn(CC(=O)N3CCCCCC3)c3ccccc23)CC1 | 0 | 0 | 0 | 0 | - | -
Cc1cc(C)c(COCc2cc(/C=N/O)c(C)cc2C)cc1/C=N/O | 0 | 0 | 0 | 0 | 108 | 0
Cc1nc(COc2ccccc2Cl)sc1-c1ccnc(N)n1 | 0 | 0 | 0 | 0 | 0 | -
CCOC(=O)c1c(C)[nH]c(C(=O)COC(=O)CNC(=O)c2ccc(Cl)cc2)c1C | 0 | 0 | 0 | 0 | 0 | -
N#C/C(=C/c1ccc(N2CCCCCC2)o1)c1cccc(F)c1 | 0 | 0 | 0 | 0 | 104 | 0
O=S(=O)(Nc1cccc2c1CCCC2)c1cccc(C(F)(F)F)c1 | 0 | 0 | 0 | 0 | 107 | 120
O=C(C(=S)N1CCOCC1)c1c[nH]c2ccccc12 | 0 | 0 | 0 | 0 | 0 | -
COc1cc(OC)c(/C=N/NC(=O)c2ccc(NC(C)=O)cc2)cc1Br | 0 | 0 | 0 | 0 | 104 | 0
CC(=O)Nc1ccc(C(=O)N/N=C/c2cc(Br)cc(Br)c2O)cc1 | 0 | 0 | 0 | 0 | 105 | 0
Cc1ccc2[nH]c3c(c2c1)CN(C(=O)CN1CCN(c2cccc(C)c2C)CC1)CC3 | 0 | 0 | 0 | 0 | 102 | 112
COc1ccc(Oc2ccccc2/C=N/O)cc1 | 0 | 0 | 0 | 0 | 0 | -
CCCn1c(N/N=C(C)\C=C\c2ccccc2)nc2c1c(=O)[nH]c(=O)n2C | 0 | 0 | 0 | 0 | 103 | 0
N#Cc1c(-c2cccc(Br)c2)cc(-c2cccnc2)nc1N | 0 | 0 | 0 | 0 | 104.0 | 0
COC(=O)c1ccc2c(=O)n(CCCCCC(=O)N3CCN(c4ccccc4)CC3)c(=O)[nH]c2c1 | 0 | 0 | 0 | 0 | 105 | 113
COc1ccc(C(=O)NC(CCSC)C(=O)NCc2nnc3ccccn23)cc1 (configuration not stated) | 0 | 0 | 0 | 0 | - | -
CCC(=O)NNC(=O)c1c(O)c2ccccc2[nH]c1=O | 0 | 0 | 0 | 0 | 0 | -
